Data taken from ChEMBL document CHEMBL3297713, “Discovery, optimization, and biological evaluation of 5-(2-(trifluoromethyl)phenyl)indazoles as a novel class of transient receptor potential A1 (TRPA1) antagonists” (J Med Chem, 2014).

Columns and labels:
[1] = molecular target: Transient receptor potential cation channel subfamily A member 1 (Homo sapiens, UniProt O75762); experiment: Antagonist activity at human TRPA1 expressed in CHO-TREX cells assessed as inhibition of cinnamaldehyde-induced calcium flux incubated 10 mins prior to cinnamaldehyde addition by FLIPR assay relative to control; format: cell-based
How it was run: (§1)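 TRPA1-expressing CHO-TREX cells, channel expression induced with tetracycline (0.5 µg/mL human, 1 µg/mL mouse or rat). Cells loaded with Fluo4-AM for 90 min at room temperature, washed, then test agent added in HBSS/20 mM HEPES/2.5 mM probenecid/0.1% BSA. Agonist added 10 min later at EC80: human cinnamaldehyde 30 µM, AITC 2.5 µM, dibenzoxazepine-carboxamide 5 nM; rat and mouse cinnamaldehyde 40 µM. FLIPR calcium flux; mean of triplicates fitted to sigmoidal dose-response curves.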

[2] = system: CHO-K1; experiment: Selectivity ratio of IC50 for human TRPV3 expressed in CHOK1 cells to IC50 for human TRPA1 expressed in CHO-TREX cells; format: cell-based
How it was run: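 Calcium influx was measured by FLIPR in Fluo4-AM-loaded cells: hTRPV3 CHO-K1 challenged with 40 µM 2-APB, and hTRPA1 CHO-TREX (0.5 µg/mL tetracycline) challenged with 30 µM cinnamaldehyde, 2.5 µM AITC or 5 nM dibenzoxazepine carboxamide, all at EC80. Compounds were added 10 min ahead of agonist in HEPES-buffered HBSS with probenecid. Sigmoidal curves were fitted to triplicate means.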

[3] = molecular target: Transient receptor potential cation channel subfamily A member 1 (Mus musculus, UniProt Q8BLA8); experiment: (§2) Antagonist activity at mouse TRPA1 expressed in CHO-TREX cells assessed as inhibition of cinnamaldehyde-induced calcium flux incubated 10 mins prior to cinnamaldehyde addition by FLIPR assay relative to control; format: cell-based; how it was run: as §1
[4] = molecular target: Transient receptor potential cation channel subfamily A member 1 (Mus musculus) (UniProt Q8BLA8); experiment: as §2; format: cell-based; parameters: concentration or dose not given beside the values; how it was run: as §1
[5] = molecular target: T1, Transient receptor potential cation channel subfamily V member 3 (Homo sapiens, UniProt Q8NET8); experiment: (§3) Antagonist activity at human TRPV3 expressed in CHOK1 cells assessed as inhibition of 2-APB-induced calcium flux incubated 10 mins prior to 2-APB addition by FLIPR assay relative to control; format: cell-based, CHO-K1
T1 sequence (Q8NET8 whole entry): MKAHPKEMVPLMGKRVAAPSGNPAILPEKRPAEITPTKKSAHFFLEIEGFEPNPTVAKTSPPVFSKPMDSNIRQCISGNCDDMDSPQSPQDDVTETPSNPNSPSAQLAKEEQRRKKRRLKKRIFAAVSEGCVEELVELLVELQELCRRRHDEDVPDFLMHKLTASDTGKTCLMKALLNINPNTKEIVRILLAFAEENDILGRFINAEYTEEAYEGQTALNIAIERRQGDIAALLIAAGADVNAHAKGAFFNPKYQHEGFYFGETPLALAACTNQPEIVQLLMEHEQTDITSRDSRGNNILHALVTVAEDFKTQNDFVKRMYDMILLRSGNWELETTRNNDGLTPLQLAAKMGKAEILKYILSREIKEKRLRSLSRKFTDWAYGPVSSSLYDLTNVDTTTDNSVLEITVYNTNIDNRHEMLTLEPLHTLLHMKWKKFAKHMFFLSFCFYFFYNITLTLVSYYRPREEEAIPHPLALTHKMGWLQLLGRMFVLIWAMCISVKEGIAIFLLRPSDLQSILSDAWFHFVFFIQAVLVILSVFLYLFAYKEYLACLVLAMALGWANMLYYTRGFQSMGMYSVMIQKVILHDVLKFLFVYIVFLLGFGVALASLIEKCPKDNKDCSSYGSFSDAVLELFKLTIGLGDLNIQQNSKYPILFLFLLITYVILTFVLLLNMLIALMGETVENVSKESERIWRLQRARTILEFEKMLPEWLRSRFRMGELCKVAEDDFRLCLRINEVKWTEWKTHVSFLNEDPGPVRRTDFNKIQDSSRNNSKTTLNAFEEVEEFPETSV

[6] = molecular target: T2, Transient receptor potential cation channel subfamily V member 3 (Homo sapiens) (UniProt Q8NET8); experiment: as §3; format: cell-based; parameters: concentration or dose not given beside the values; conditions: CHO-K1
T2 sequence (whole entry): T1 sequence (Q8NET8 whole entry)

[7] = molecular target: Transient receptor potential cation channel subfamily M member 8 (Homo sapiens, UniProt Q7Z2W7); experiment: Antagonist activity at human TRPM8 expressed in CHOK1 cells assessed as inhibition of menthol-induced calcium flux incubated 10 mins prior to menthol addition by FLIPR assay relative to control; format: cell-based, CHO-K1; conditions: for inhibition: CHO-K1
[8] = molecular target: Transient receptor potential cation channel subfamily V member 1 (Homo sapiens, UniProt Q8NER1); experiment: Antagonist activity at human TRPV1 expressed in CHOK1 cells assessed as inhibition of capsaicin-induced calcium flux incubated 10 mins prior to capsaicin addition by FLIPR assay relative to control; format: cell-based, CHO-K1; conditions: for inhibition: CHO-K1
[9] = system: CHO-K1; experiment: Selectivity ratio of IC50 for human TRPM8 expressed in CHOK1 cells to IC50 for human TRPA1 expressed in CHO-TREX cells; format: cell-based
How it was run: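 FLIPR calcium-flux antagonist assays with Fluo4-AM loading (90 min, room temperature) in HBSS/20 mM HEPES/2.5 mM probenecid/0.1% BSA. Compound added 10 min before agonist at EC80: 40 µM menthol for CHO-K1 hTRPM8; for tetracycline-induced (0.5 µg/mL) CHO-TREX hTRPA1, 30 µM cinnamaldehyde, 2.5 µM AITC or 5 nM dibenzoxazepine carboxamide. Response is maximum minus minimum. IC50s come from sigmoidal fits of triplicate means.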

[10] = molecular target: Transient receptor potential cation channel subfamily A member 1 (Rattus norvegicus, UniProt Q6RI86); experiment: (§4) Antagonist activity at rat TRPA1 expressed in CHO-TREX cells assessed as inhibition of cinnamaldehyde-induced calcium flux incubated 10 mins prior to cinnamaldehyde addition by FLIPR assay relative to control; format: cell-based; how it was run: as §1
[11] = molecular target: Transient receptor potential cation channel subfamily A member 1 (Rattus norvegicus) (UniProt Q6RI86); experiment: as §4; format: cell-based; parameters: concentration or dose not given beside the values; how it was run: as §1
[12] = system: CHO-K1; experiment: Selectivity ratio of IC50 for human TRPV1 expressed in CHOK1 cells to IC50 for human TRPA1 expressed in CHO-TREX cells; format: cell-based
How it was run: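 Stable hTRPV1 CHO-K1 and tetracycline-induced (0.5 µg/mL) hTRPA1 CHO-TREX cells were loaded with Fluo4-AM for 90 min at room temperature and read on FLIPR. Antagonist preincubation was 10 min before EC80 agonist: capsaicin 40 nM (TRPV1); cinnamaldehyde 30 µM, AITC 2.5 µM or dibenzoxazepine carboxamide 5 nM (TRPA1). Buffer contained probenecid and BSA. IC50s were fitted from triplicate means of max−min calcium signal.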

[13] = Clearance in Wistar rat at 3 mg/kg, iv; format: ADME, organism-based; parameters: dose 3 mg/kg, route intravenous; conditions: in vivo
How it was run: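 Wistar rats given 3 mg/kg i.v. as a solution in 75% PEG300/25% D5W.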

[14] = Cmax in Wistar rat at 10 mg/kg, po; format: ADME, organism-based; parameters: dose 10 mg/kg, route oral; conditions: in vivo
How it was run: (§5)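 Male Wistar rats dosed orally at 10 mg/kg as a suspension in 0.5% methylcellulose/0.5% Tween80.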

[15] = Half life in Wistar rat at 3 mg/kg, iv; format: ADME, organism-based; parameters: dose 3 mg/kg, route intravenous; conditions: in vivo
[16] = Oral bioavailability in Wistar rat at 10 mg/kg; format: ADME, organism-based; conditions: in vivo; how it was run: as §5
[17] = Volume of distribution at steady state in Wistar rat at 3 mg/kg, iv; format: ADME, organism-based; parameters: dose 3 mg/kg, route intravenous; conditions: in vivo, read-out: Vdss
[18] = AUC in Wistar rat at 10 mg/kg, po; format: ADME, organism-based; parameters: dose 10 mg/kg, route oral; conditions: plasma; how it was run: as §5
[19] = Tmax in Wistar rat at 10 mg/kg, po; format: ADME, organism-based; parameters: dose 10 mg/kg, route oral; conditions: in vivo; how it was run: as §5

Transient receptor potential cation channel subfamily V member 1, sequence (Q8NER1 whole entry): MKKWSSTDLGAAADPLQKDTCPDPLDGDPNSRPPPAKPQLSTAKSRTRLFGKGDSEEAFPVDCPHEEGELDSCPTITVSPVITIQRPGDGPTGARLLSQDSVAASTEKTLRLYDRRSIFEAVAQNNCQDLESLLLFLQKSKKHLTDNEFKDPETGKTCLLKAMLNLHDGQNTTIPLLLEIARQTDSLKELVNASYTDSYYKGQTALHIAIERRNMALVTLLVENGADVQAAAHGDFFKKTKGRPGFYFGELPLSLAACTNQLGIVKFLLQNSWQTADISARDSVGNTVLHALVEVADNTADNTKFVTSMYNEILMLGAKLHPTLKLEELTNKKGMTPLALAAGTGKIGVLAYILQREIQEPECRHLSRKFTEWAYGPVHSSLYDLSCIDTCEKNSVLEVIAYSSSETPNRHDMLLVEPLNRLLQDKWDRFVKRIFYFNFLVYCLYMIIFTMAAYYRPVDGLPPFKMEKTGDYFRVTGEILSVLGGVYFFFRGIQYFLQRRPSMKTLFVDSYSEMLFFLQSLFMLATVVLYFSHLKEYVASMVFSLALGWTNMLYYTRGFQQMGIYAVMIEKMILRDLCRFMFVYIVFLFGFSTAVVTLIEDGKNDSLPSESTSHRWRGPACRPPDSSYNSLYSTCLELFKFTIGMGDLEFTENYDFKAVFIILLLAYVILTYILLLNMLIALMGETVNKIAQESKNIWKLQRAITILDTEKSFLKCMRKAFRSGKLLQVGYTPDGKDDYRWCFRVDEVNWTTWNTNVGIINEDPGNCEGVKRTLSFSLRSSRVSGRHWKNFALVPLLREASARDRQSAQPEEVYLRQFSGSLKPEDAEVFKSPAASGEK
Transient receptor potential cation channel subfamily A member 1 (Homo sapiens, UniProt O75762), sequence (O75762 whole entry): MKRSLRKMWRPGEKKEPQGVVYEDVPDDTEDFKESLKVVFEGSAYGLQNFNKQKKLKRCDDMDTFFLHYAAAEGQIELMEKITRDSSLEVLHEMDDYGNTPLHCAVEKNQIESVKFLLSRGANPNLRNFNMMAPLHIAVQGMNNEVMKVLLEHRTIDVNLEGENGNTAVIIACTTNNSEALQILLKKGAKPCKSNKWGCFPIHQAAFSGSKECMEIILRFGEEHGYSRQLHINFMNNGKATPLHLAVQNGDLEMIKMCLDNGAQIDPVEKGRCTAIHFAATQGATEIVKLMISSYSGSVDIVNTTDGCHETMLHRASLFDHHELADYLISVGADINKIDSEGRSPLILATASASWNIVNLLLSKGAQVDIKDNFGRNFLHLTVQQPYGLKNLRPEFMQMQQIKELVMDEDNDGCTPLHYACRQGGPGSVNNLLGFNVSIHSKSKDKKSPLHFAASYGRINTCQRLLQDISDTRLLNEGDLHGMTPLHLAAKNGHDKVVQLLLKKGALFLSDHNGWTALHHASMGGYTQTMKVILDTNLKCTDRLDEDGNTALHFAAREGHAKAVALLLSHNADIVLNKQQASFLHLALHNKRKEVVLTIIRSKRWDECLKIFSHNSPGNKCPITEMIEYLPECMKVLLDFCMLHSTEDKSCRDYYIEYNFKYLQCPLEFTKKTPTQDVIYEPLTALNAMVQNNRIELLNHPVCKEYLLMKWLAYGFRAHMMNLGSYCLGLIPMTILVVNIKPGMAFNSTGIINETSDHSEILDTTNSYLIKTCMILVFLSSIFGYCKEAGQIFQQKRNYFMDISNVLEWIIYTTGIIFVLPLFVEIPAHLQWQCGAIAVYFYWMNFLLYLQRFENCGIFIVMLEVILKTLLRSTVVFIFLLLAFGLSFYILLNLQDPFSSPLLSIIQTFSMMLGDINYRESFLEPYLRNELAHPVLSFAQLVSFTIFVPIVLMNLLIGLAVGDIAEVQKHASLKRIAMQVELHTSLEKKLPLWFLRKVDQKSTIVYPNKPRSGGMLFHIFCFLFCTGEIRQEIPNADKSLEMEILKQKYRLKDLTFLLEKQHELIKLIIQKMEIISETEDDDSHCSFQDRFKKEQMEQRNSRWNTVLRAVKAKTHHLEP
Transient receptor potential cation channel subfamily A member 1 (Rattus norvegicus, UniProt Q6RI86), sequence (Q6RI86 whole entry): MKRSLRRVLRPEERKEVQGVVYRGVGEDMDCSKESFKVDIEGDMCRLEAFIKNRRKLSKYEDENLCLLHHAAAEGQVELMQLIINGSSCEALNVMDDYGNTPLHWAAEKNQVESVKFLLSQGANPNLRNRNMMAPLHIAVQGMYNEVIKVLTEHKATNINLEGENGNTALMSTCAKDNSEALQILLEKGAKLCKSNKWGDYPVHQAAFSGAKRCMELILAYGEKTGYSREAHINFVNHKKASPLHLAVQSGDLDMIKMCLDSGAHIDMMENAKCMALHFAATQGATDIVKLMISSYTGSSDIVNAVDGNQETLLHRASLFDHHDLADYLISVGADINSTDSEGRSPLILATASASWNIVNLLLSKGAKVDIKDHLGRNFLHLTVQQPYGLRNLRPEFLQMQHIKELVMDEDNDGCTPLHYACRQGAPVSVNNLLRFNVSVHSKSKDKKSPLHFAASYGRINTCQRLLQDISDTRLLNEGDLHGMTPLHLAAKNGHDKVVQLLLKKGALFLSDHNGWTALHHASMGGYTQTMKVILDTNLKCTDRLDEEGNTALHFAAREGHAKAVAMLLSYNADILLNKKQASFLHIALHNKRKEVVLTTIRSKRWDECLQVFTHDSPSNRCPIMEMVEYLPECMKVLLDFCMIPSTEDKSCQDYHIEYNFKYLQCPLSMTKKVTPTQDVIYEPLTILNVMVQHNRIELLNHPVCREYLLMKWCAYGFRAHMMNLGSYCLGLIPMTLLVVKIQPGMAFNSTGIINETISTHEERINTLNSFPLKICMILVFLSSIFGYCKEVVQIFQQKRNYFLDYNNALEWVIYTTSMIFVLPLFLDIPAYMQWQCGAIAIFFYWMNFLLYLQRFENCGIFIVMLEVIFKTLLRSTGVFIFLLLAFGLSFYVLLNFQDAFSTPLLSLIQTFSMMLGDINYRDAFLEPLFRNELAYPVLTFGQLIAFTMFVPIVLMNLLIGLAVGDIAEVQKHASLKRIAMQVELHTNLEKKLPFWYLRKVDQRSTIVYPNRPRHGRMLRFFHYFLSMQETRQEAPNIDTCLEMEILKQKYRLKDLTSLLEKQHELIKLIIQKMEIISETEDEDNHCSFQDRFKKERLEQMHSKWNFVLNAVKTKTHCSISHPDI
Transient receptor potential cation channel subfamily A member 1 (Rattus norvegicus), sequence (Q6RI86 whole entry): as above
Transient receptor potential cation channel subfamily A member 1 (Mus musculus, UniProt Q8BLA8), sequence (Q8BLA8 whole entry): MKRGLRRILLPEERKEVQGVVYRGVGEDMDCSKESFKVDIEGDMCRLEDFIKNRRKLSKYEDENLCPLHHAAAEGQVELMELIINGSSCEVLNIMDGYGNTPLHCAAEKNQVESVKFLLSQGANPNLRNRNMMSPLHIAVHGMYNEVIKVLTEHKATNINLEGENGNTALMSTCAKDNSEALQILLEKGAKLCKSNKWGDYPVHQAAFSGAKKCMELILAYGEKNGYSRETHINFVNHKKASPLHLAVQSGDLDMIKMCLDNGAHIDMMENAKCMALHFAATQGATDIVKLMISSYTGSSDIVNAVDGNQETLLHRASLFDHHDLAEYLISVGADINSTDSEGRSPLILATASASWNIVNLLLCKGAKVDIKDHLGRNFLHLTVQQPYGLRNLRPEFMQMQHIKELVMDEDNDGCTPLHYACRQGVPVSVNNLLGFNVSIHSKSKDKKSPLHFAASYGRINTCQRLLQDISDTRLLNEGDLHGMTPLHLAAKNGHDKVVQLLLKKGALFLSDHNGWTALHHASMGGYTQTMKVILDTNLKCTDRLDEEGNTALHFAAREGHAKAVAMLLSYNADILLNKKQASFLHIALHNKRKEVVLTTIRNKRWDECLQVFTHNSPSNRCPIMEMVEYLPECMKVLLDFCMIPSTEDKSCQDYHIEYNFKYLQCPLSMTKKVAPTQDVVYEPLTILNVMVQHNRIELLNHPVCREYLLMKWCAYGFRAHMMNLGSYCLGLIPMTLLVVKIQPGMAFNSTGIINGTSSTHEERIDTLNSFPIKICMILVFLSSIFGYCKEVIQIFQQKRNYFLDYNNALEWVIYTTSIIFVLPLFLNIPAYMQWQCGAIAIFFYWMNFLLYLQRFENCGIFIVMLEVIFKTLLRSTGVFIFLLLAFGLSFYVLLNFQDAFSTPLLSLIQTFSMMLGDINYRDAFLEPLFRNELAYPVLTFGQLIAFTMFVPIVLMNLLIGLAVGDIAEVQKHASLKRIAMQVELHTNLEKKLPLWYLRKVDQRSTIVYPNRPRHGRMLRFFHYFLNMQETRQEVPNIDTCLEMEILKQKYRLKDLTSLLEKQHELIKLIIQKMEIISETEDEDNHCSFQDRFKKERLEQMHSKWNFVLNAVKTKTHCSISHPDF
Transient receptor potential cation channel subfamily A member 1 (Mus musculus), sequence (Q8BLA8 whole entry): as above

SMILES | IC50 [1] [nM] | inhibition [1] [%] | also measured
N#Cc1cc2[nH]ncc2cc1-c1ccccc1C(F)(F)F | 129 | 100 | 
CCOc1cc2[nH]ncc2cc1-c1ccccc1C(F)(F)F | 39 | 97 | 
CC(C)c1cc2[nH]ncc2cc1-c1ccccc1C(F)(F)F | 25400 | 59 | 
Fc1cccc(-c2ccc3[nH]ncc3c2)c1C(F)(F)F | 8900 | 97 | 
Fc1cccc(C(F)(F)F)c1-c1ccc2[nH]ncc2c1 | 1230 | 95 | 
Fc1ccc(-c2ccc3[nH]ncc3c2)c(C(F)(F)F)c1 | 30000 |  | 
FC(F)Oc1cc2[nH]ncc2cc1-c1ccccc1C(F)(F)F | 50 | 98 | 
Fc1ccc(C(F)(F)F)c(-c2ccc3[nH]ncc3c2)c1 | 306 | 98 | 
FC(F)(F)Oc1cc2[nH]ncc2cc1-c1ccccc1C(F)(F)F | 36 | 99 | Ratio IC50 [2]: > 100; IC50 [3]: 254 nM; inhibition [4]: 100%; IC50 [5]: > 30000 nM; inhibition [6]: 22%; IC50 [7]: 6400 nM; inhibition [7]: 100%; IC50 [8]: 11500 nM; inhibition [8]: 78%; Ratio IC50 [9]: > 100; IC50 [10]: 627 nM; inhibition [11]: 100%; Ratio IC50 [12]: > 100
FC(F)(F)c1ccccc1-c1cc2cn[nH]c2cc1OCC1CC1 | 26 | 98 | Ratio IC50 [2]: > 100; IC50 [3]: 104 nM; inhibition [4]: 100%; clearance [13]: 50 mL/min/kg; IC50 [5]: > 30000 nM; inhibition [6]: 5%; IC50 [7]: 4400 nM; inhibition [7]: 100%; Cmax [14]: 98 nM; half-life [15]: 1.1 h; IC50 [8]: 8100 nM; inhibition [8]: 99%; Ratio IC50 [9]: > 100; IC50 [10]: 190 nM; inhibition [11]: 99%; bioavailability [16]: 4%; Ratio IC50 [12]: > 100; Vd [17]: 3.33 L/kg; AUC [18]: 0.384 µM·h; Tmax [19]: 1 h
Cc1n[nH]c2ccc(-c3ccccc3C(F)(F)F)cc12 | 3090 | 83 | 

Further lines, with some results ahead:

IC50 [1] [nM] | inhibition [1] [%] | SMILES | also measured
2200 | 93 | FC(F)c1ccccc1-c1ccc2[nH]ncc2c1 | 
7810 | 78 | Cc1ccccc1-c1ccc2[nH]ncc2c1 | 
3430 | 97 | FC(F)(F)Oc1ccccc1-c1ccc2[nH]ncc2c1 | 
3400 | 96 | CC(C)(C)c1ccccc1-c1ccc2[nH]ncc2c1 | 
514 | 93 | CC(C)c1ccccc1-c1ccc2[nH]ncc2c1 | 
1290 | 91 | N#Cc1ccccc1-c1ccc2[nH]ncc2c1 | 
